Tests used:
Jurkat [1] = test: Inhibitory concentration required for 50% apoptosis induction was evaluated using jurkat cells (T-lymphoma cells); type: functional, cell-based; details: Homo sapiens
Method in brief: (§1)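 Jurkat T-lymphoma cells exposed 24 h to rising concentrations (0.1–100 μM). Ethanol-fixed cells then RNase-digested and stained with propidium iodide. Flow-cytometric cell-cycle analysis scored the hypodiploid (sub-G0/G1) fraction as apoptotic cells with fragmented DNA. IC50 taken from these concentration–response series.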

Jurkat [2] = test: Inhibitory concentration required for 50% apoptosis induction was evaluated using jurkat cells (T-lymphoma cells); NA means not active.; type: functional, cell-based, Homo sapiens; method in brief: as §1

CCCCCCCCCCCCCCC(CO)NC(=O)OC(C)(C)C (stereo not given)
IC50 (Jurkat [1]): 28 µM

CCCCCCCCCCCCCCC(CN(CC(=O)OCC)CC(=O)OCC)NC(=O)OC(C)(C)C (stereo not given)
IC50 (Jurkat [1]): > 60 µM

CCCCCCCCCCCCCCC(N)CN(CC(=O)OCC)CC(=O)OCC (stereo not given)
IC50 (Jurkat [1]): 32 µM

CCCCCCCCCCCCCCC(CNCC)NC(=O)OC(C)(C)C (stereo not given)
IC50 (Jurkat [1]): 6 µM

CCCCCCCCCCCCCCC(CN(CC)CC)NC(=O)OC(C)(C)C (stereo not given)
IC50 (Jurkat [1]): 21 µM

CCCCCCCCCCCCCCC(N)CN (stereo not given)
IC50 (Jurkat [1]): 55 µM

CCCCCCCCCCCCCCC(CNCC(=O)OCC)NC(=O)OC(C)(C)C (stereo not given)
IC50 (Jurkat [1]): 28 µM

CCCCCCCCCCCCCCC(=O)NC(CCCCCCCCCCCCCC)COC(=O)CCCCCC (stereo not given)
IC50 (Jurkat [2]): Not Active

CCCCCCCCCCCCCCC(CNCCCCC(=O)O)NC(=O)OC(C)(C)C (stereo not given)
IC50 (Jurkat [1]): 18 µM

CCCCCCCCCCCCCCC(N)CO (stereo not given)
IC50 (Jurkat [1]): 7 µM

CCCCCCCCCCCCCCC(COCc1ccccc1)NC(=O)CCC(=O)O (stereo not given)
IC50 (Jurkat [1]): 30 µM

CCCCCCCCCCCCCCC(CO)NCCCCCC (stereo not given)
IC50 (Jurkat [1]): 6 µM

CCCCCCCCCCCCCCC(N)COCc1ccccc1 (stereo not given)
IC50 (Jurkat [1]): 3 µM

CCCCCCCCCCCCCCC(COCc1ccccc1)N(CC)CC (stereo not given)
IC50 (Jurkat [1]): 20 µM

CCCCCCCCCCCCCCC(CO)N(CC)CC (stereo not given)
IC50 (Jurkat [1]): 1 µM

CCCCCCCCCCCCCCC(=O)NC(CCCCCCCCCCCCCC)COC(=O)CCCCCCCCCCCCCC (stereo not given)
IC50 (Jurkat [2]): Not Active

CCCCCCCCCCCCCCC(CN(CC)CC)NCCCCC(=O)O (stereo not given)
IC50 (Jurkat [2]): Not Active

CCCCCCCCCCCCCCC(COCc1ccccc1)NCC(=O)O (stereo not given)
IC50 (Jurkat [1]): 3 µM

CCCCCCCCCCCCCCC(O)CNCc1ccccc1 (stereo not given)
IC50 (Jurkat [1]): 27 µM

CCCCCCCCCCCCCCC(O)CNC1CCCCC1 (stereo not given)
IC50 (Jurkat [1]): 6 µM

CCCCCCCCCCCCCCC(COC(=O)CCCCCC)NC(=O)CCCCCC (stereo not given)
IC50 (Jurkat [2]): Not Active

CCCCCCCCCCCCCCC(N)CN(CC)CC (stereo not given)
IC50 (Jurkat [1]): 7 µM

CCCCCCCCCCCCCCC(CN)NC(=O)OC(C)(C)C (stereo not given)
IC50 (Jurkat [1]): 6 µM

CCCCCCCCCCCCCCC(CO)NCC (stereo not given)
IC50 (Jurkat [1]): 6 µM

CCCCCCCCCCCCCCC(N)CNCC(=O)O (stereo not given)
IC50 (Jurkat [1]): 31 µM

CCCCCCCCCCCCCCC(CO)NC(=O)CCCC(=O)O (stereo not given)
IC50 (Jurkat [1]): 24 µM

CCCCCCCCCCCCCCC(N)CNCCCCC(=O)O (stereo not given)
IC50 (Jurkat [1]): 55 µM

CCCCCCCCCCCCCCC(COCc1ccccc1)NC(=O)CCCC(=O)O (stereo not given)
IC50 (Jurkat [1]): > 50 µM

CCCCCCCCCCCCCCC(N)CNCC(=O)OCC (stereo not given)
IC50 (Jurkat [2]): Not Active

CCCCCCCCCCCCCCC(COCc1ccccc1)NCC (stereo not given)
IC50 (Jurkat [1]): 6 µM

Reference: ChEMBL document CHEMBL1135333, “Long-chain aminoalcohol and diamine derivatives induce apoptosis through a caspase-3 dependent pathway” (Bioorg Med Chem Lett, 2002)
